# Reference: ChEMBL document CHEMBL1122207, “Antitumor agents. 2. Bisguanylhydrazones of anthracene-9,10-dicarboxaldehydes” (1982)
# Legend:
# Type in all cases: functional
# Mus musculus [1] = assay: Percent increase in median life span of BDF1 mice with P-388 leukemia at dose 18.8 mg/kg administered intraperitoneally; details: BDF1, P388, ip, route intraperitoneal
# Mus musculus [2] = organism: Mus musculus; assay: Number of survivors of the total treated mice with B-16 melanoma, at 60 days.
# How it was run: (§1)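 BDF1 mice were implanted ip with a homogenate from 0.05 g of B-16 melanoma and dosed ip on days 1-9. Cures are survivors over total at 60 days.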
# Mus musculus [3] = organism: Mus musculus; assay: Anticancer activity measured as the number of survivors of the total treated mice with P-388 leukemia at 30 days.
# How it was run: (§2)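 BDF1 or CDF1 mice given 10^6 ascitic P-388 leukemia cells ip, then treated ip on days 1, 5 and 9. Cures are survivors over total treated at 30 days.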
# Mus musculus [4] = assay: Percent increase in median life span of BDF1 mice with B-16 melanoma at dose 6.00 mg/kg administered intraperitoneally; details: BDF1, B16, ip, route intraperitoneal
# How it was run: (§3)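 BDF1 mice were implanted ip with a homogenate from 0.05 g of B-16 melanoma. Ip dosing ran on days 1-9, starting 24 h after implant, in dose-response studies following NCI protocols. The read-out was percent increase in life span (ILS). T/C ≥125% was taken as significant.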
# Mus musculus [5] = assay: Percent increase in median life span of BDF1 mice with P-388 leukemia at dose 25 mg/kg administered intraperitoneally; details: BDF1, P388, ip, route intraperitoneal
# Mus musculus [6] = assay: Percent increase in median life span of BDF1 mice with madison lung 109 leukemia administered intraperitoneally
# Mus musculus [7] = organism: Mus musculus; assay: Cures is the number of survivors of the total treated mice (20) with B-16 melanoma, at 60 days.; how it was run: as §1
# Mus musculus [8] = organism: Mus musculus; assay: Cures is the number of survivors of the total treated mice (17) with L-1210 leukemia, at 30 days.
# Mus musculus [9] = assay: Percent tumor inhibition at non-lethal dose was determined in BDF1 mice with madison lung 109 leukemia; 1, 5, 9 days of sc treatment relative to tumor inoculation
# Mus musculus [10] = organism: Mus musculus; assay: Cures is the number of survivors of the total treated mice (10) with P-388 leukemia, at 30 days.; how it was run: as §2
# Mus musculus [11] = assay: Percent increase in median life span of BDF1 mice with Colon 26 at dose 6.2 mg/kg administered intraperitoneally; Range is 114-150%; 1, 5, 9 days of ip treatment relative to tumor inoculation; details: BDF1, Colon 26, ip, 216 h, route intraperitoneal
# Mus musculus [12] = assay: Cures is the number of survivors of the total treated mice (6) with advanced L-1210 leukemia; treatment day +2 iv
# How it was run: (§4)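 Advanced L-1210 leukemia, treated iv once on day +2 relative to tumor inoculation.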
# Mus musculus [13] = organism: Mus musculus; assay: Cures is the number of survivors of the total treated mice (10) with advanced B-16 melanoma, at 30 days.
# Mus musculus [14] = assay: Percent increase in median life span of BDF1 mice with advanced P-388 leukemia at dose 12.5 mg/kg administered intraperitoneally; 4, 8, 12 days of ip treatment relative to tumor inoculation; details: P388, ip, 288 h, route intraperitoneal
# Mus musculus [15] = organism: Mus musculus; assay: Cures is the number of survivors of the total treated mice (20) with Colon 26, at 60 days.
# Mus musculus [16] = organism: Mus musculus; assay: Cures is the number of survivors of the total treated mice (6) with P-388 leukemia, at 30 days.; how it was run: as §2
# Mus musculus [17] = assay: Percent increase in median life span of BDF1 mice with advanced B-16 melanoma at dose 12.5 mg/kg administered intraperitoneally; 5, 9, 13 days of ip treatment relative to tumor inoculation; details: BDF1, B16, ip, 312 h, route intraperitoneal
# Mus musculus [18] = organism: Mus musculus; assay: Percent increase in median life span of BDF1 mice with advanced L-1210 leukemia
# Mus musculus [19] = assay: Percent increase in median life span of BDF1 mice with B-16 melanoma at dose 6 mg/kg administered intraperitoneally; range 98-122%; 1-9 days of ip treatment relative to tumor inoculation; details: BDF1, B16, ip, route intraperitoneal; how it was run: as §3
# Mus musculus [20] = organism: Mus musculus; assay: Cures is the number of survivors of the total treated mice (42) with P-388 leukemia, at 30 days.; how it was run: as §2
# Mus musculus [21] = assay: Percent increase in median life span of BDF1 mice with L-1210 leukemia at dose 12.5 mg/kg administered intraperitoneally; 1, 5, 9 days of ip treatment relative to tumor inoculation; details: BDF1, L1210, ip, 216 h, route intraperitoneal
# How it was run: (§5)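 BDF1 or CDF1 mice given 10^6 ascitic leukemia cells ip, then dosed ip on days 1, 5 and 9. Read-out is percent increase in life span versus untreated controls. Cures were scored as survivors/total at 30 days; when cures reached 50% or more, the run was extended until a specific ILS could be calculated. T/C ≥125% counted as significant.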
# Mus musculus [22] = assay: Percent increase in median life span of BDF1 mice with P-388 leukemia at dose 12.5 mg/kg administered intraperitoneally; 1, 5, 9 days of ip treatment relative to tumor inoculation; details: BDF1, P388, ip, 216 h, route intraperitoneal; how it was run: as §5
# Mus musculus [23] = assay: Percent increase in median life span of BDF1 mice with advanced L-1210 leukemia at dose 50 mg/kg administered intraperitoneally; treatment day +2 iv; details: L1210
# Mus musculus [24] = organism: Mus musculus; assay: Cures is the number of survivors of the total treated mice (24) with P-388 leukemia, at 30 days.; how it was run: as §2
# Mus musculus [25] = organism: Mus musculus; assay: Cures is the number of survivors of the total treated mice (5) with L-1210 leukemia, at 30 days.
# Mus musculus [26] = organism: Mus musculus; assay: Cures is the number of survivors of the total treated mice (26) with Colon 26, at 60 days.
# Mus musculus [27] = assay: Percent increase in median life span of BDF1 mice with advanced P-388 leukemia at dose 25 mg/kg administered intraperitoneally; 4, 8, 12 days of ip treatment relative to tumor inoculation; details: P388, ip, 288 h, route intraperitoneal
# Mus musculus [28] = assay: Percent increase in median life span of BDF1 mice with advanced B-16 melanoma at dose 25 mg/kg administered intraperitoneally; 5, 9, 13 days of ip treatment relative to tumor inoculation; details: B16, ip, 312 h, route intraperitoneal
# Mus musculus [29] = assay: Percent increase in median life span of BDF1 mice with Colon 26 at dose 12.5 mg/kg administered intraperitoneally; 1, 5, 9 days of ip treatment relative to tumor inoculation; details: BDF1, Colon 26, ip, 216 h, route intraperitoneal
# Mus musculus [30] = assay: Percent increase in median life span of BDF1 mice with B-16 melanoma at dose 12 mg/kg administered intraperitoneally; Range 144-145%, 1-9 days of ip treatment relative to tumor inoculation; details: BDF1, B16, ip, route intraperitoneal; how it was run: as §3
# Mus musculus [31] = assay: Cures is the number of survivors of the total treated mice (6) with advanced L-1210 leukemia, at 30 days; treatment day +2 iv; how it was run: as §4
# Mus musculus [32] = assay: Percent increase in median life span of BDF1 mice with L-1210 leukemia at dose 25 mg/kg administered intraperitoneally; 1, 5, 9 days of ip treatment relative to tumor inoculation; details: BDF1, L1210, ip, 216 h, route intraperitoneal; how it was run: as §5
# Mus musculus [33] = assay: Percent increase in median life span of BDF1 mice with P-388 leukemia at dose 25 mg/kg administered intraperitoneally; 1, 5, 9 days of ip treatment relative to tumor inoculation; details: BDF1, P388, ip, 216 h, route intraperitoneal; how it was run: as §5
compound,measurement,setting,value
Cc1ccc(C)c2c(/C=N/NC3=NCCN3)c3ccccc3c(/C=N/NC3=NCCN3)c12.Cl.Cl,ILS at 18.8 mg/kg,Mus musculus [1],57%
same,Cures,Mus musculus [2],0
same,Cures,Mus musculus [3],0
CN(C)CCCCC/N=C(\S)N/N=C/c1c2ccccc2c(/C=N/N/C(S)=N/CCCCCN(C)C)c2ccccc12.Cl.Cl,Cures,Mus musculus [2],0
same,Cures,Mus musculus [3],0
same,ILS at 6 mg/kg,Mus musculus [4],97%
same,ILS at 25 mg/kg,Mus musculus [5],48%
C(=N\NC1=NCCN1)/c1c2ccccc2c(/C=N/NC2=NCCN2)c2ccccc12 [BISANTRENE],ILS,Mus musculus [6],<25%
same,Cures,Mus musculus [7],2
same,Cures,Mus musculus [8],0
same,Inhibition,Mus musculus [9],20%
same,Cures,Mus musculus [10],2
same,ILS at 6.2 mg/kg,Mus musculus [11],114%
same,Cures,Mus musculus [12],0
same,Cures,Mus musculus [13],2
same,ILS at 12.5 mg/kg,Mus musculus [14],76%
same,Cures,Mus musculus [15],6
same,Cures,Mus musculus [16],0
same,ILS at 12.5 mg/kg,Mus musculus [17],54%
same,ILS,Mus musculus [18],48%
same,ILS at 6 mg/kg,Mus musculus [19],122%
same,Cures,Mus musculus [20],17
same,ILS at 12.5 mg/kg,Mus musculus [21],62%
same,ILS at 12.5 mg/kg,Mus musculus [22],137%
C/N=C(\N)N/N=C/c1c2ccccc2c(/C=N/N/C(N)=N/C)c2ccccc12,ILS,Mus musculus [6],53%
same,ILS at 50 mg/kg,Mus musculus [23],50%
same,Cures,Mus musculus [24],6
same,Cures,Mus musculus [7],8
same,Cures,Mus musculus [25],0
same,Inhibition,Mus musculus [9],89%
same,Cures,Mus musculus [26],2
same,ILS at 25 mg/kg,Mus musculus [27],108%
same,ILS at 25 mg/kg,Mus musculus [28],62%
same,ILS at 12.5 mg/kg,Mus musculus [29],129%
same,Cures,Mus musculus [13],5
same,ILS at 12 mg/kg,Mus musculus [30],145%
same,Cures,Mus musculus [31],0
same,Cures,Mus musculus [16],1
same,ILS at 25 mg/kg,Mus musculus [32],62%
same,ILS at 25 mg/kg,Mus musculus [33],157%
